Compound activity from PubChem.
MPTP inh: mitochondrial permeability transition pore inhibitors, primary screen, biochemical, isolated mouse mitochondria, absorbance; Ca2+ swelling absorbance, 30 min; inhibition, % at 10 µM; 1.4% of 360,000 active;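 active = inhibition of 50% or more, scaled per plate between neutral and stimulator controls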
GPR7 antagonist: GPR7 receptor antagonists, primary screen, cell-based, fluorescence, single concentration; Neuropeptides B/W receptor type 1 (Homo sapiens), P48145; GPR7-expressing cells, fluorescence antagonist assay; inhibition, % at 4.4 µM; 1.1% of 290,000 active; AID 1861, 2009; in the data active = inhibition above about 16%, passing the limit was not always enough;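 also: cells stimulated with the agonist NPW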
OX1R antag-1: OX1R (HCRTR1) antagonists, primary screen, fluorescence, CHO/OX1R cells, Fluo-8 calcium, orexin A | Orexin/Hypocretin receptor type 1 (Homo sapiens), O43613 | Fluo-8 calcium fluorescence | inhibition, % at 5 µM | 0.43% of 330,000 active | AID 434989, 2010;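 active = inhibition above its plate's threshold, mean inhibition of all tested compounds on the plate plus 3 SD, cut at about 37% in these data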
Target sequence (O43613 whole entry, looked up): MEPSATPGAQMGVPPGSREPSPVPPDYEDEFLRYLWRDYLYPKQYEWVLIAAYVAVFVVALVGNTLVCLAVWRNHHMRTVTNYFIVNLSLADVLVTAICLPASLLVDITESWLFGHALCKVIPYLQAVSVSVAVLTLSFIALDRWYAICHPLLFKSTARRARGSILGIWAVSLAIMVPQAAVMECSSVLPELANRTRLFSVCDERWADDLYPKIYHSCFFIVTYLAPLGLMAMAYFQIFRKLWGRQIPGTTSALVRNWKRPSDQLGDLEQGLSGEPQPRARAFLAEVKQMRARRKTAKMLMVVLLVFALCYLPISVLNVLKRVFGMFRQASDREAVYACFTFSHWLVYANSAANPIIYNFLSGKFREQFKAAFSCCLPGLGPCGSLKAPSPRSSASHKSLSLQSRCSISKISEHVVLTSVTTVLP
OX1R antag-2: antagonists of human orexin 1 receptor (OX1R) | inhibition, % at 6.6 µM | OX1R-expressing cells, FRET antagonist read-out | 1.8% of 330,000 active | AID 485270, 2010; in the data active = inhibition mostly above about 38%, no sharp cut-off; inactive = mostly below about 40%
CHO parental Ca: ATP-evoked calcium signal inhibitors, parental CHO, primary screen, counter-screen for OX1R antagonist project, cell-based, fluorescence, Fluo-8 calcium dye | inhibition, % at 5.6 µM | parental CHO-K1, ATP-induced calcium, Fluo-8 fluorescence | 0.63% of 330,000 active;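 active = inhibition above that plate's mean sample inhibition plus 3 SD, cut at about 26% in these data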
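Material – parental CHO cells · Reagent – ATP stimulus · Compound – single nominal dose of 5.6 µM per compound · Detection – Fluo-8 fluorescence · Read-out basis – percent inhibition of calcium signal · Controls – ATP-challenged DMSO wells low, unchallenged DMSO wells high · Repeats – no replicates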
Large screens that a line does not name were inactive. The list is not random: actives were taken first. Their share in the collection is about 3.8%.

N/C(=N\OC(=O)c1ccc([N+](=O)[O-])cc1Cl)c1ccccn1	OX1R antag-2 54
COc1c(OC(C)=O)ccc(/C=C/c2ccc3ccccc3n2)c1[N+](=O)[O-]	OX1R antag-2 42
CCCCCC(=O)NNC(=S)NC(=O)c1ccc([N+](=O)[O-])cc1	OX1R antag-2 70
CS(=O)(=O)N1CCN(c2ccccc2NC(=O)c2ccc([N+](=O)[O-])o2)CC1	none
CSc1ccc(S(=O)(=O)NCC(=O)OCC(=O)N(C)Cc2ccccc2)cc1[N+](=O)[O-]	OX1R antag-2 51 (no result: GPR7 antagonist)
COc1cccc(C(=O)Nc2c(C(N)=O)oc3ccccc23)c1	OX1R antag-2 77
CN(C(=O)COC(=O)c1ccc([N+](=O)[O-])cc1)c1ccccc1	none
O=C(Nc1ccc(F)cc1)C1CCCN1S(=O)(=O)c1cccc2nsnc12 (stereo not given)	OX1R antag-2 75
Cc1ccc(N(CC(O)CON=C2c3ccccc3-c3ccccc32)S(C)(=O)=O)cc1 (stereo not given)	OX1R antag-2 54
CC(=O)N1CCN(c2ccccc2NC(=O)COc2ccc(Cl)cc2Cl)CC1	GPR7 antagonist 19
CCC(=O)c1ccc(OCC(=O)Nc2cccc(S(=O)(=O)N(C)c3ccccc3)c2)cc1	OX1R antag-1 77, OX1R antag-2 27, CHO parental Ca 44 (no result: GPR7 antagonist)
CC/C(=N\NC(=O)c1nnn(-c2nonc2N)c1-c1cccc(OC)c1)c1ccc(C)cc1	none
COc1ccccc1OC(=O)c1cc(Cl)nc2ccccc12	none
C=CCNc1cc(C(F)(F)F)nc(-c2ccccn2)n1	none
ClCCn1c(CCl)nc2ccc(Cl)cc21	none (no result: GPR7 antagonist, OX1R antag-1, OX1R antag-2, CHO parental Ca)
Cc1cccc(C)c1NC(=O)c1cc(S(=O)(=O)N2CCOCC2)ccc1F	none
CSc1ccc(S(=O)(=O)NCC(=O)OCC(=O)N2CCCC2=O)cc1[N+](=O)[O-]	OX1R antag-2 56 (no result: GPR7 antagonist)
NS(=O)(=O)c1ccc(CCNC(=O)CCCNC(=O)c2ccc(Cl)cc2)cc1	none
CC1CCCCN1C(=O)CCS(=O)(=O)c1cccc2nonc12 (stereo not given)	OX1R antag-2 71
COc1ccc(CCN(C)Cc2c(O)ccc3cc(Br)ccc23)cc1OC	none
NS(=O)(=O)c1ccc(CCNC(=O)COC(=O)CCSc2ccc(Cl)cc2)cc1	none
Cc1ccc(/C=C(\C#N)C(=O)Nc2ccccn2)o1	none
O=C1NC[C@H](CCCCN2CCN(CCC3CCCCC3)C(=O)C2=O)N(CCc2ccc(O)cc2)C1=O	none (no result: GPR7 antagonist, OX1R antag-1, OX1R antag-2, CHO parental Ca)
O=[N+]([O-])c1cc(C(F)(F)F)cc([N+](=O)[O-])c1NCCN1CCNCC1	none
CC(=O)c1ccc(N(CC(=O)NC2CCCC2)C(=O)c2ccc(C)s2)cc1	GPR7 antagonist 21
CCOc1ncccc1C(=O)Nc1cc2c(cc1Br)OCCO2	OX1R antag-2 40 (no result: GPR7 antagonist)
O=C(CSc1ncnc2c1oc1ccccc12)c1cccs1	none
O=C(CCc1nnc(Cc2c[nH]c3ccccc23)o1)NC(C1CC1)C1CC1	none
O=C(Nc1ccc(Cl)cc1)C1CCCCN1S(=O)(=O)c1ccccc1 (stereo not given)	OX1R antag-2 28 (no result: GPR7 antagonist)
COc1ccc(NC(=O)c2cc(-c3ccccc3OC)on2)cc1	OX1R antag-2 45.4
CC(OC(=O)C1=COCCO1)C(=O)NC1CCCC(C)C1C (stereo not given)	none (no result: GPR7 antagonist, OX1R antag-1, OX1R antag-2, CHO parental Ca)
Cc1ccc2nc(N/N=C/c3ccccc3F)nc(-c3ccccc3)c2c1	OX1R antag-2 51
N#CCCN(C(=O)COC(=O)CCc1nc2ccccc2c(=O)[nH]1)c1ccccc1F	none (no result: GPR7 antagonist)
O=C(/C=C/c1cccc([N+](=O)[O-])c1)Nc1cccc(NC(=O)c2ccco2)c1	none
C[n+]1c(/C=C/c2ccc(O)cc2)ccc2ccccc21	OX1R antag-2 73
Cc1cc(C(=O)OC(C)C(=O)Nc2nc(-c3ccccc3)cs2)c(C)o1 (stereo not given)	none
Cc1ccc(C)c(-n2cc(CN3CCCN(C=O)CC3)c(-c3ccccc3)n2)c1	none
C/C=C(\C)C(=O)OC1CC(C)(C)C[C@H]2C3=CC[C@@H]4[C@@]5(C)CCC(O[C@@H]6O[C@@H](C(=O)O)[C@@H](O)C(O[C@@H]7OC[C@H](O)[C@@H](O)[C@@H]7O[C@@H]7OC(CO)C(O)[C@@H](O)[C@@H]7O)C6O[C@@H]6OC(CO)C(O)C(O)C6O)[C@@](C)(CO)[C@@H]5CC[C@]4(C)[C@]3(C)CC(O)[C@@]12CO (stereo not given in full)	CHO parental Ca 41 (no result: GPR7 antagonist)
Cc1ccc(C(=O)Nc2ccsc2C(=O)O)cc1	none
COc1cc([N+](=O)[O-])ccc1NC(=O)C[n+]1cccc(C(C)=O)c1	none
C/C(=N\Nc1cccc(Cl)c1)c1ccc(-n2ccnc2)cc1	none
Cc1cc(C)c(C)c(S(=O)(=O)NCc2ccc(C(=O)N3CCOCC3)cc2)c1C	none
NC(=O)c1c(NC(=O)c2ccccc2F)sc2c1CCCC2	OX1R antag-2 74
CC1(C)N=c2ccc([N+](=O)[O-])c(N)c2=[N+]1[O-]	OX1R antag-2 75
COc1cc(NS(=O)(=O)c2c(C)[nH]c(C)c2C(=O)N2CCCCC2)cc(OC)c1OC	none
COc1ccccc1C(=O)OCC#CCSc1nnc(-c2cccc3ccccc23)o1	OX1R antag-2 49 (no result: GPR7 antagonist)
CCN(CC)c1ccc(/C=C/c2cccc[n+]2C)c(OC)c1	CHO parental Ca 36
COc1ccc(N2CCN(C(=O)NC(=O)c3ccc(Cl)cc3)CC2)cc1	none
Cc1ccccc1NC(=O)c1ccc([N+](=O)[O-])o1	OX1R antag-2 70
CC(C)NC(=O)C1(C)CSCC(=O)N1CC(F)(F)F (stereo not given)	none (no result: GPR7 antagonist, OX1R antag-1, OX1R antag-2, CHO parental Ca)
O=C1[C@@H](Oc2ccccc2)[C@@H](c2cnc3ccccc3c2)N1c1ccccc1	OX1R antag-2 41 (no result: GPR7 antagonist)
Cc1ccc(-c2nc3c(c(SCC(=O)N4CCOCC4)n2)Cc2c(CO)cnc(C)c2O3)cc1	OX1R antag-2 38
CN1CCN(c2ccccc2NC(=O)c2ccc([N+](=O)[O-])o2)CC1	OX1R antag-2 71
CCCCn1nnnc1C(c1ccccc1)N1CCN(c2ccccn2)CC1 (stereo not given)	none (no result: GPR7 antagonist, OX1R antag-1, OX1R antag-2, CHO parental Ca)
COc1ccc(S(=O)(=O)N2CCCC2CNC(=O)c2cccc(OC)c2)cc1 (stereo not given)	OX1R antag-2 43 (no result: GPR7 antagonist)
Cc1c(C)c2ccc(OCC(=O)N3CCOCC3)c(C)c2oc1=O	none
CC(c1ccccc1)N1C(=O)c2ccc(C(=O)Nc3ccccc3C(=O)O)cc2C1=O (stereo not given)	OX1R antag-2 70
Cc1ccc(F)cc1NC(=O)c1ccc(NS(=O)(=O)c2ccc(Br)s2)cc1	none
O=[N+]([O-])c1ccc(S(=O)(=O)N(CC(O)CN2CCCCC2)c2ccccc2)cc1 (stereo not given)	OX1R antag-2 48
O=C(/C=C/c1cccc(F)c1)c1ccc(N2CCOCC2)cc1	none
O=C(N/N=C/c1ccccc1O)NC12CC3CC(CC(C3)C1)C2	none
Cc1cc(C)c(NC(=O)CSc2nnc(Cc3cccn3C)n2-c2ccc(F)cc2)c(C)c1	OX1R antag-2 60
COc1cccc(N2CCN(c3ncnc4c3cnn4-c3ccc(C)cc3C)CC2)c1	OX1R antag-2 43, CHO parental Ca 42
COc1ccc(CNC(=O)CN2C(=O)c3ccccc3C2=O)cc1	none
CCOc1ccc(NC(=O)CSCc2cnn(-c3ccccc3)c2-n2cccc2)cc1	OX1R antag-2 76
